Measurements: ChEMBL document CHEMBL2177000, “Pharmacokinetic optimization of class-selective histone deacetylase inhibitors and identification of associated candidate predictive biomarkers of hepatocellular carcinoma tumor response” (J Med Chem, 2012)
≈ marks a conversion by molar mass, not a printed value.

How the values were obtained:
[1] = Oral bioavailability in BALB/C mouse at 10 mg/kg by LC-MS/MS method; type: ADME, organism-based; conditions: BALB/C, in vivo
How it was run: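 Bioavailability from single-dose iv (2 mg/kg, 5% DMSO/40% PEG400/55% saline) and oral gavage (10 mg/kg, 0.445% microcrystalline cellulose microsuspension) studies in BALB/C nude mice (N = 16 per arm); plasma at eight (po) or nine (iv) time points, LC-MS/MS, noncompartmental analysis.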

[2] = Clearance in BALB/C mouse at 10 mg/kg, po or 2 mg/kg, iv by LC-MS/MS method; type: ADME, organism-based; conditions: in vivo
How it was run: (§1)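 Female-unspecified BALB/C nude mice (15−20 g, N = 16 per arm); iv bolus 2 mg/kg in 5% DMSO/40% PEG400/55% saline and/or oral gavage 10 mg/kg as 0.445% microcrystalline cellulose microsuspension. Blood sampled at nine (iv) or eight (po) time points into sodium heparin tubes; plasma by LC-MS/MS; noncompartmental analysis.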

[3] = Clearance in mouse liver microsomes at 1 uM incubated for 10 mins by LC-MS/MS method; type: ADME, Microsome
How it was run: (§2)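 Liver microsomes (human or mouse, 0.5 mg/mL) in 100 mM potassium phosphate pH 7.4 with 1 μM compound, prewarmed 10 min at 37 °C, started with NADPH (10 mM); stopped at 0, 3, 6, 9, 15, 30 min with ice-cold methanol containing tolbutamide internal standard; LC-MS/MS. Hepatic clearance (mL/min/kg) calculated from intrinsic clearance.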

[4] = molecular target: Histone deacetylase (Homo sapiens) (UniProt Q13547+O15379+Q9UBN7+Q92769+Q9UQL6+Q8WUI4+Q9BY41+Q96DB2+P56524+Q9UKV0+Q969S8); assay: Inhibition of Class 1 histone deacetylase in human HeLa cells assessed as induction in p21 protein expression at 3 uM incubated for 16 hrs by luciferase reporter gene assay relative to HDAC inhibitor entinostat; type: cell-based; parameters: scale not given: the % may be the effect or the level left
[5] = Solubility in 50 mM phosphate buffer at pH 6.5 by HPLC method; type: physicochemical
How it was run: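 10 mM DMSO stock dried, residue redissolved in 50 mM phosphate buffer pH 6.5, stirred 1 h and shaken 2 h, left overnight, filtered and analysed by HPLC against calibration standards of 50−500 μM diluted from the DMSO stock.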

[6] = Volume of distribution at steady state in BALB/C mouse at 10 mg/kg, po or 2 mg/kg, iv by LC-MS/MS method; type: ADME, organism-based; parameters: unit not given here; conditions: in vivo, read-out: Vdss
How it was run: (§3)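 Single-dose PK: iv bolus 2 mg/kg in 5% DMSO/40% PEG400/55% saline and/or oral gavage 10 mg/kg as 0.445% microcrystalline cellulose microsuspension; BALB/C nude mice (15−20 g, N = 16 per arm) or male Sprague−Dawley rats (250 ± 20 g, N = 3). Blood at eight (po) or nine (iv) time points into sodium heparin, plasma by LC-MS/MS, noncompartmental analysis.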

[7] = AUC in BALB/C mouse at 10 mg/kg, po or 2 mg/kg, iv by LC-MS/MS method; type: ADME, organism-based, Plasma; conditions: BALB/C, plasma; how it was run: as §1
[8] = Half life in BALB/C mouse at 10 mg/kg, po or 2 mg/kg, iv by LC-MS/MS method; type: ADME, organism-based; conditions: BALB/C, in vivo; how it was run: as §1
[9] = Cmax in BALB/C mouse at 10 mg/kg, po or 2 mg/kg, iv by LC-MS/MS method; type: ADME, organism-based; conditions: BALB/C, in vivo; how it was run: as §1
[10] = Tmax in BALB/C mouse at 10 mg/kg, po or 2 mg/kg, iv by LC-MS/MS method; type: ADME, organism-based; conditions: BALB/C, in vivo; how it was run: as §3
[11] = Clearance in human liver microsomes at 1 uM incubated for 10 mins by LC-MS/MS method; type: ADME, Microsome; how it was run: as §2
[12] = Oral bioavailability in BALB/C mouse at 5 mg/kg by LC-MS/MS method; type: ADME, organism-based; conditions: in vivo
How it was run: (§4)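 BALB/C nude mice (15−20 g) given 5 mg/kg po and 1 mg/kg iv; blood collected at eight (po) or nine (iv) time points into sodium heparin tubes, plasma stored at −20 °C, measured by LC-MS/MS and analysed noncompartmentally.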

[13] = Volume of distribution at steady state in BALB/C mouse at 5 mg/kg, po or 1 mg/kg, iv by LC-MS/MS method; type: ADME, organism-based; conditions: in vivo, read-out: Vdss
How it was run: (§5)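 Nude-mouse PK at reduced doses, 1 mg/kg iv bolus (5% DMSO, 40% PEG400, 55% saline) and 5 mg/kg oral gavage (microcrystalline cellulose microsuspension); plasma from serial heparinized blood samples (eight po, nine iv time points) quantified by LC-MS/MS, parameters by noncompartmental methods.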

[14] = Clearance in BALB/C mouse at 5 mg/kg, po or 1 mg/kg, iv by LC-MS/MS method; type: ADME, organism-based; conditions: in vivo; how it was run: as §4
[15] = AUC in BALB/C mouse at 5 mg/kg, po or 1 mg/kg, iv by LC-MS/MS method; type: ADME, organism-based; conditions: plasma; how it was run: as §4
[16] = Half life in BALB/C mouse at 5 mg/kg, po or 1 mg/kg, iv by LC-MS/MS method; type: ADME, organism-based; conditions: in vivo; how it was run: as §4
[17] = Cmax in BALB/C mouse at 5 mg/kg, po or 1 mg/kg, iv by LC-MS/MS method; type: ADME, organism-based; conditions: in vivo; how it was run: as §4
[18] = Tmax in BALB/C mouse at 5 mg/kg, po or 1 mg/kg, iv by LC-MS/MS method; type: ADME, organism-based; conditions: in vivo; how it was run: as §5

SMILES | bioavailability [1] | clearance [2] | CLhep predicted at 1 µM [3] | Activity [4] | solubility [5] | Vd [6] | AUC [7] | half-life [8] | Cmax [9] | Tmax [10] | CLhep predicted at 1 µM [11] | bioavailability [12] | Vd [13] | clearance [14] | AUC [15] | half-life [16] | Cmax [17] | Tmax [18]
Nc1ccccc1NC(=O)/C=C/c1ccc(C(C(=O)Nc2ccc(Br)cc2)N2CC[C@H](O)C2)cc1 (some centres undefined) | 13% | 0.48 L/h/kg | 3.12 L/h/kg | 150% | 0.005 mg/mL (≈ 9.34 µM) |  |  |  |  |  |  |  |  |  |  |  |  | 
Nc1ccccc1NC(=O)/C=C/c1ccc(C(NCCN2CCOCC2)C(=O)Nc2ccc(C(F)(F)F)cc2)cc1 (racemic) | 11% | 7.32 L/h/kg | 4.68 L/h/kg | 100% | 0.032 mg/mL (≈ 56.4 µM) |  |  |  |  |  |  |  |  |  |  |  |  | 
Nc1ccccc1NC(=O)/C=C/c1ccc(C(NCCO)C(=O)Nc2ccc(C(F)(F)F)cc2)cc1 (racemic) | 71% | 2.94 L/h/kg | 1.98 L/h/kg | 117% | 0.005 mg/mL (≈ 10 µM) |  |  |  |  |  |  |  |  |  |  |  |  | 
CC(C)N1C[C@H](C(=O)Nc2ccc(Cl)cc2)[C@@H](c2ccc(/C=C/C(=O)Nc3ccccc3N)cc2)C1 (racemic) | 100% | 5.16 L/h/kg | 2.28 L/h/kg | 230% |  | 32 | 2.08 µg·h/mL | 5.4 h | 0.331 µg/mL | 2 h |  |  |  |  |  |  |  | 

The next lines start with the values.

bioavailability [1] | clearance [2] | CLhep predicted at 1 µM [3] | Activity [4] | solubility [5] | Vd [6] | AUC [7] | half-life [8] | Cmax [9] | Tmax [10] | CLhep predicted at 1 µM [11] | bioavailability [12] | Vd [13] | clearance [14] | AUC [15] | half-life [16] | Cmax [17] | Tmax [18] | SMILES
21% | 4.02 L/h/kg | 2.04 L/h/kg | 216% | 0.61 mg/mL (≈ 1110 µM) |  |  |  |  |  |  |  |  |  |  |  |  |  | CN(C)[C@H]1CCN(C(C(=O)Nc2ccc(C(F)(F)F)cc2)c2ccc(/C=C/C(=O)Nc3ccccc3N)cc2)C1 (some centres undefined)
23% | 2.34 L/h/kg | 2.64 L/h/kg | 220% |  | 5.6 | 1 µg·h/mL | 4.9 h | 0.315 µg/mL | 0.17 h | 0.72 L/h/kg |  |  |  |  |  |  |  | Nc1ccccc1NC(=O)/C=C/c1ccc([C@H]2CN(C3CCOCC3)C[C@@H]2C(=O)Nc2ccc(Cl)cc2)cc1 (racemic)
 |  | 2.16 L/h/kg | 100% |  |  |  |  |  |  | 0.36 L/h/kg | 19% | 4 L | 4.74 L/h/kg | 0.204 µg·h/mL | 4.6 h | 0.06 µg/mL | 0.17 h | CN1C[C@H](C(=O)Nc2ccc(Cl)cc2)[C@@H](c2ccc(/C=C/C(=O)Nc3ccccc3N)cn2)C1 (racemic)
